# Source: PubChem (Johns Hopkins Ion Channel Center)
# TRPC4 agonist: activators of mouse TRPC4 channel, primary screen, Fluo4 calcium, HEK293 TRPC4beta/mu-opioid cells; Fluo4 calcium fluorescence; stronger effect = higher value; B-score at 10 µM; actives 0.49% (n = 310,000); AID 2237, 2010;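 active = B-score above 5 SD of library B-scores, and initial fluorescence ratio not above library mean plus 5 SD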;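 also: positive B-score marks a calcium rise read as TRPC4 activation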
#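 system = HEK293 cells stably co-expressing mouse TRPC4beta and mu-opioid receptor | schedule = Fluo4 dye loading 45 min at room temperature, 110 s recording | measure = B-scored integrated calcium fluorescence ratio | signal = Fluo4 calcium-sensitive dye fluorescence, kinetic, 1 Hz baseline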
# TRPC6 inh: mouse TRPC6 channel inhibitors, primary screen, cell-based, HEK293, membrane potential dye; ACh-evoked depolarization; stronger effect = lower value; Short transient receptor potential channel 6 (Mus musculus), Q61143; AID 2553, 2010; B-score at 10 µM; actives 1.1% (n = 310,000);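 active = B-score under library mean minus 3 SD, initial fluorescence not abnormally high, positive integrated signal ratio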;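 also: B-score derived from integrated fluorescence ratio over the kinetic read; more negative B-score means stronger inhibition of depolarization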
# Target sequence (Q61143 whole entry, looked up): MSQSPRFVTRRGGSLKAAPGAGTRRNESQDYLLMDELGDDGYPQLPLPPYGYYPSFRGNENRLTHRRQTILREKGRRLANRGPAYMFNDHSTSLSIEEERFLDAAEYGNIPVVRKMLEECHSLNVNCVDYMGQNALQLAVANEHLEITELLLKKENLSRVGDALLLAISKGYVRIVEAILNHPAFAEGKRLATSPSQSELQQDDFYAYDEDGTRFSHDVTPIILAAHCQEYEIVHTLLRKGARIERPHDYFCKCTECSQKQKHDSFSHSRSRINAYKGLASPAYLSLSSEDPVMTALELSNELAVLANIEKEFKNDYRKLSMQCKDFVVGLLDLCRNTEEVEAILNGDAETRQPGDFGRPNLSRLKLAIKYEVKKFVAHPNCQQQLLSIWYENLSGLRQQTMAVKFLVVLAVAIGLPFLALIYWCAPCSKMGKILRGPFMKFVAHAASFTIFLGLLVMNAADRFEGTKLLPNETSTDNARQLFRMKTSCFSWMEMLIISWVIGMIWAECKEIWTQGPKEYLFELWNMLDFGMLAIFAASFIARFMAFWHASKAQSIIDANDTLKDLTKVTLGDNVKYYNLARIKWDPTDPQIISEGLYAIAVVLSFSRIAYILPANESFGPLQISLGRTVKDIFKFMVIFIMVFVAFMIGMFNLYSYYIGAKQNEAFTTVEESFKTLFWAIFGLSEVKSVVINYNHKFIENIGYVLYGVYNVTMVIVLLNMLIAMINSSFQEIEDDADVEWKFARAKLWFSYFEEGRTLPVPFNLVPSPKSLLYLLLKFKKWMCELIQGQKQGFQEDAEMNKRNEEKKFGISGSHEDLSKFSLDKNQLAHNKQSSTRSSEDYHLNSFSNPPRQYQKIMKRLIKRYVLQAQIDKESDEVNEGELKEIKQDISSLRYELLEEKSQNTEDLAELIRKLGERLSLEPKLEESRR
# TRPC4 block: inhibitors of mouse TRPC4 channel, primary screen, Fluo4 calcium, HEK293 TRPC4beta/mu-opioid cells. Short transient receptor potential channel 4 (Mus musculus), Q9QUQ5. DAMGO-evoked Fluo4 calcium flux; stronger effect = lower value. B-score at 10 µM. actives 0.39% (n = 300,000);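 active = B-score over 3 SD under the library average, no early fluorescence shift, positive overall ratio signal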
#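 material = TRPC4beta/mu-opioid receptor HEK293 cell line | probe or stimulus = sequential submaximal and maximal DAMGO stimulation | compound dosing = one concentration per compound | measured by = Fluo4 Ca2+ flux fluorescence | evaluation = integrated fluorescence ratio relative to baseline, converted to per-well B score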
# TRPC6 activator: mouse TRPC6 channel activators, primary screen, cell-based, HEK293, membrane potential dye; B-score at 10 µM; AID 2550, 2010; HEK293-TRPC6 membrane potential dye fluorescence; stronger effect = higher value; actives 0.13% (n = 310,000);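 active = B-score of the integrated fluorescence ratio above library mean plus 3 SD, and starting fluorescence ratio within library mean plus 5 SD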;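 also: higher score means more depolarization so channel activation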
# TRPC4 potent: positive allosteric modulators of TRPC4, primary screen, cell-based, mouse TRPC4beta, HEK293 mu-opioid, Fluo-4 calcium. DAMGO EC20, Fluo-4 Ca2+ flux; stronger effect = higher value. actives 0.42% (n = 310,000). B-score at 10 µM;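 active = B-score of calcium response area above 5 SD of library B-scores, with initial fluorescence ratio within 5 SD of library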
# TRPC4 spec 2: second check of whether TRPC6 inhibitors also affect mouse TRPC4; AID 2776; shares compounds with TRPC6 inh; actives 42% (n = 920); HEK293 TRPC4/MOR, membrane potential dye fluorescence; channel activated by saturating DAMGO dose; inhibition, % at 10 µM;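 active = compounds whose fluorescence signal differed from control wells by over 3 SD, either direction, in both duplicate plates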
# TRPC4 spec: mouse TRPC4 modulation by TRPC6 hits, confirmation, selectivity assay for TRPC6 inhibitor project, cell-based, HEK293 TRPC4/mu-opioid, membrane potential dye | shares compounds with TRPC6 inh | membrane potential fluorescence | activity change, negative = inhibition, % at 10 µM | actives 61% (n = 920) | AID 2777, 2010;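 active = rise or fall in signal beyond 3 SD of buffer-only wells in both replicate plates, either sign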;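 also: integrated kinetic ratio of fluorescence range over baseline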
# HEK293 MPD ctr 2: nonspecific membrane potential effects, parental HEK293, confirmation, counter-screen for TRPC6 inhibitor project, cell-based, second counter screen; shares compounds with TRPC6 inh; parental HEK293 membrane potential dye fluorescence; maximal acetylcholine challenge after compound addition; signal change vs control, % at 10 µM; actives 31% (n = 920);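 active = membrane potential signal moving either way by over 3 SD of the maximum-effect control, in both duplicate plates, meaning non-specific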
# HEK293 MPD ctr: membrane potential modulation in parental HEK293, confirmation, counter-screen for TRPC6 inhibitor project, cell-based. shares compounds with TRPC6 inh. parental HEK293 membrane potential dye fluorescence. membrane potential signal change, % at 10 µM. actives 60% (n = 920). AID 2780, 2010;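 active = membrane potential signal shifting up or down by more than 3 SD of buffer-only wells, on both duplicate plates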
# TRPC6 inh conf: mouse TRPC6 channel inhibitors, confirmation, HEK293 cells, membrane potential dye, duplicate; ACh-evoked depolarization; shares compounds with TRPC6 inh; actives 43% (n = 3,300); inhibition, % at 10 µM;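 active = fluorescence ratio falls more than 5 SD below the full-stimulation control mean, in both duplicate runs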;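 also: integrated fluorescence ratio of peak minus minimum over baseline after agonist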
# TRPC6 act confirm: mouse TRPC6 channel activators, confirmation, HEK293 cells, membrane potential dye, duplicate; shares compounds with TRPC6 inh; HEK293-TRPC6 membrane potential dye fluorescence, FDSS; activation, % at 10 µM; actives 11% (n = 2,800);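 active = ratio signal rise beyond 5 SD above unstimulated control wells' mean, seen in both duplicate runs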
# Hits are given with their value; - = inactive. Most compounds without a hit are left out; they make up all but 2.3% or so of the library.
SMILES,TRPC4 agonist,TRPC6 inh,TRPC4 block,TRPC6 activator,TRPC4 potent,others
COc1ccc(S(=O)(=O)N2CCC(C(=O)Nc3cc(Cl)ccc3N3CCOCC3)CC2)cc1OC,-,-,-,-,-,
COc1ccccc1N1CCN(c2cc(N3CCCC3)nc(C)n2)CC1,-,-,-,-,-,
COc1ccc2nc(C)c3c(c2c1)OC(C)C3 (stereo not given),-,-7.5,-,-,-,TRPC4 spec 2=-;TRPC4 spec=-17%;HEK293 MPD ctr 2=18%;HEK293 MPD ctr=-236%;TRPC6 inh conf=-;TRPC6 act confirm=-
Cc1ccc(C2=NCCn3nc4cc([N+](=O)[O-])ccc4c32)cc1,-,-,-,-,-,
O=C(COC(=O)C1CCCC1)Nc1ncc(Cl)cc1Cl,-,-,-,-,-,
COC(=O)C1=CN(c2ccc(OC)cc2)C=C(C(=O)OC)C1c1cc(OC)c(OC)cc1OC,-,-,-,-,-,
CCn1cc(C(=O)N[C@@H](CCSC)C(=O)NCCN2CCOCC2)c(=O)c2cc3c(cc21)OCO3,-,-,-,-,-,
COc1ccc2cc3cc(C(=O)NCCN4CCc5ccccc5C4)oc3nc2c1,-,-,-,-,-,
O=c1c2ccccc2oc2cc(NCCCN3CCOCC3)ccc12,-,-,-,-,-,
